# pIC50: −log10 of the molar value.
# Assays:
# Glutamate NMDA receptor = test: Inhibition against NMDA receptor by displacement of [3H]TCP binding from rat cortical membranes; format: cell membranes, Membrane
# Mus musculus = test: Effective dose required for 50% inhibition of clonic seizures in mice induced by racemic NMDLA when administered intraperitoneally; format: functional; conditions: ip
# How it was run: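 Swiss Webster mice, 10 per group, dosed ip with drug in distilled water 0.5 h before N-methyl-D,L-aspartic acid 350 mg/kg sc. Each mouse observed 30 min for clonic seizures lasting at least 3 s; protection means no seizure in that time. Controls received vehicle. ED50 taken at time of peak effect from three or more doses, Litchfield-Wilcoxon method.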
# Rattus norvegicus [1] = test: Evaluated for reduction of NMDA-induced necrosis at 100 mg/kg subcutaneous dose in rats.; format: functional
# How it was run: (§1)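 Male Sprague-Dawley rats (280-310 g) under chloral hydrate (400 mg/kg ip). Unilateral dorsal hippocampal CA1 lesion made by stereotaxic infusion of NMDA 20 nmol over 5 min. Drugs given sc or ip 1 h before infusion. Brains perfusion-fixed at 7 days and cresyl violet-stained; lesion volume measured by image analysis. n = 4 per group, compared with control by t-test.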
# Rattus norvegicus [2] = test: Evaluated for reduction of NMDA-induced necrosis volume at 100 mg/kg subcutaneous dose in rats.; format: functional; how it was run: as §1
# Rattus norvegicus [3] = test: Evaluated for reduction of NMDA-induced necrosis at 30 mg/kg subcutaneous dose in rats.; format: functional; how it was run: as §1
# Rattus norvegicus [4] = test: Evaluated for reduction of NMDA-induced necrosis volume at 30 mg/kg subcutaneous dose in rats.; format: functional; how it was run: as §1
# Rattus norvegicus [5] = test: Reduction of photochemically induced cerebral focal ischemia in rat was evaluated 10.0 mg/kg intravenous dose; format: functional
# How it was run: (§2)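 Male rats (300-350 g) under halothane (3 vol% induction, 1.2 vol% maintenance in O2). Rose Bengal (5 mg in 1 mL) infused through the femoral vein, then thrombotic focal cortical ischemia induced photochemically with light. Drug given iv 30 min after ischemia to groups of 5-7 rats. Infarct volume (mm3) measured by image analysis of cresyl violet-stained 20-µm sections.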
# Rattus norvegicus [6] = test: Reduction of photochemically induced cerebral focal ischemia in rat was evaluated 3.0 mg/kg intravenous dose; format: functional; how it was run: as §2
# Gerbillinae [7] = test: Carotid artery occlusion-induced hippocampal damage was evaluated 15 min after carotid occlusion 60 mg/kg intraperitoneal dose; format: functional, Hippocampus
# How it was run: (§3)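 Male Mongolian gerbils (65-75 g, n = 14-15) under halothane (2.6 vol% induction, 1.2 vol% maintenance in N2:O2 2:1). Forebrain ischemia by bilateral 5-min carotid occlusion with reperfusion. Drug given ip 15 min before or 15 min after occlusion. CA1 cell necrosis rated on a 0-4 scale (0 none to 4 all CA1 cells). Group means compared by t-test.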
# Rattus norvegicus [8] = test: Percent change in reduction of photochemically induced cerebral focal ischemia in control and treated rat at 20 mg/kg intravenous dose; format: functional; how it was run: as §2
# Rattus norvegicus [9] = test: Reduction of photochemically induced cerebral focal ischemia in rat was evaluated at 1.0 mg/kg intravenous dose; format: functional; how it was run: as §2
# Gerbillinae [10] = test: Percent reduction of carotid artery occlusion-induced hippocampal damage at 30 mg/kg intraperitoneal dose.; format: functional, Hippocampus; how it was run: as §3
# Rattus norvegicus [11] = test: Percent change in reduction of photochemically induced cerebral focal ischemia in control and treated rat at 3.0 mg/kg intravenous dose; format: functional; how it was run: as §2
# Rattus norvegicus [12] = test: Percent change in reduction of photochemically induced cerebral focal ischemia in control and treated rat at 1.0 mg/kg intravenous dose; format: functional; how it was run: as §2
# Gerbillinae [13] = test: Carotid artery occlusion-induced hippocampal damage was evaluated 15 min before carotid occlusion at 30 mg/kg intraperitoneal dose.; format: functional, Hippocampus; how it was run: as §3
# Rattus norvegicus [14] = test: Reduction of photochemically induced cerebral focal ischemia in rat was evaluated at 20.0 mg/kg intravenous dose; format: functional; how it was run: as §2
# Gerbillinae [15] = test: Carotid artery occlusion-induced hippocampal damage was evaluated 15 min before carotid occlusion at 60 mg/kg intraperitoneal dose.; format: functional, Hippocampus; how it was run: as §3
# Rattus norvegicus [16] = test: Reduction of photochemically induced cerebral focal ischemia in rat was evaluated at 0.3 mg/kg intravenous dose; format: functional; how it was run: as §2
# Gerbillinae [17] = test: Percent reduction Carotid artery occlusion-induced hippocampal damage at 50 mg/kg intraperitoneal dose.; format: functional, Hippocampus; how it was run: as §3
# Gerbillinae [18] = test: Carotid artery occlusion-induced hippocampal damage was evaluated 15 min after carotid occlusion 50 mg/kg intraperitoneal dose; format: functional, Hippocampus; how it was run: as §3
# Rattus norvegicus [19] = test: Percent change in reduction of photochemically induced cerebral focal ischemia in control and treated rat at 10 mg/kg intravenous dose; format: functional; how it was run: as §2
# Gerbillinae [20] = test: Percent reduction Carotid artery occlusion-induced hippocampal damage at 30 mg/kg intraperitoneal dose.; format: functional, Hippocampus; how it was run: as §3
# Rattus norvegicus [21] = test: Reduction of photochemically induced cerebral focal ischemia in rat was evaluated at 10 mg/kg intravenous dose; format: functional; how it was run: as §2
# Rattus norvegicus [22] = test: Percent change in reduction of photochemically induced cerebral focal ischemia in control and treated rat at 0.3 mg/kg intravenous dose; format: functional; how it was run: as §2
# Rattus norvegicus [23] = test: Percent change in reduction of photochemically induced cerebral focal ischemia in control and treated rat at 3 mg/kg intravenous dose; format: functional; how it was run: as §2
# Gerbillinae [24] = test: Carotid artery occlusion-induced hippocampal damage was evaluated by using compound 15 min before carotid occlusion at 30 mg/kg intraperitoneal dose; format: functional, Hippocampus; how it was run: as §3
# Gerbillinae [25] = test: Carotid artery occlusion-induced hippocampal damage was evaluated 15 min after carotid occlusion 10 mg/kg intraperitoneal dose; format: functional, Hippocampus; how it was run: as §3
# Gerbillinae [26] = test: Percent reduction Carotid artery occlusion-induced hippocampal damage at 10 mg/kg intraperitoneal dose.; format: functional, Hippocampus; how it was run: as §3
# Gerbillinae [27] = test: Carotid artery occlusion-induced hippocampal damage was evaluated 15 min after carotid occlusion 30 mg/kg intraperitoneal dose; format: functional, Hippocampus; how it was run: as §3
# Rattus norvegicus [28] = test: Reduction of photochemically induced cerebral focal ischemia in rat was evaluated at 3.0 mg/kg intravenous dose; format: functional; how it was run: as §2
# Gerbillinae [29] = test: Carotid artery occlusion-induced hippocampal damage was evaluated by using compound 15 min before carotid occlusion at 30 mg/kg intraperitoneal dose.; format: functional, Hippocampus; how it was run: as §3
# Rattus norvegicus [30] = test: Reduction of photochemically induced cerebral focal ischemia in rat was evaluated at 0.1 mg/kg intravenous dose; format: functional; how it was run: as §2
# Rattus norvegicus [31] = test: Reduction of photochemically induced cerebral focal ischemia in rat was evaluated by using control at 3 mg/kg intravenous dose; format: functional; how it was run: as §2
# Rattus norvegicus [32] = test: Evaluated for reduction of NMDA-induced necrosis volume at 2.0 mg/kg intraperitoneally dose in rats.; format: functional; conditions: route intraperitoneal; how it was run: as §1
# Rattus norvegicus [33] = test: Evaluated for reduction of NMDA-induced necrosis at 2.0 mg/kg intraperitoneal dose in rats.; format: functional; how it was run: as §1
# Rattus norvegicus [34] = test: Evaluated for reduction of NMDA-induced necrosis at 0.7 mg/kg intraperitoneal dose in rats.; format: functional; how it was run: as §1
# Gerbillinae [35] = test: Percent reduction of carotid artery Carotid artery occlusion-induced hippocampal damage at 5 mg/kg intraperitoneal dose.; format: functional, Hippocampus; how it was run: as §3
# Rattus norvegicus [36] = test: Evaluated for reduction of NMDA-induced necrosis at 7.0 mg/kg intraperitoneal dose in rats.; format: functional; how it was run: as §1
# Gerbillinae [37] = test: Carotid artery occlusion-induced hippocampal damage was evaluated by using compound 15 min before carotid occlusion at 5 mg/kg intraperitoneal dose.; format: functional, Hippocampus; how it was run: as §3
# Gerbillinae [38] = test: Carotid artery occlusion-induced hippocampal damage was evaluated by using control 15 min before carotid occlusion at 5 mg/kg intraperitoneal dose.; format: functional, Hippocampus; how it was run: as §3
# Rattus norvegicus [39] = test: Evaluated for reduction of NMDA-induced necrosis volume at 7.0 mg/kg intraperitoneally dose in rats.; format: functional; conditions: route intraperitoneal; how it was run: as §1
# Rattus norvegicus [40] = test: Evaluated for reduction of NMDA-induced necrosis volume at 0.7 mg/kg intraperitoneally dose in rats.; format: functional; conditions: route intraperitoneal; how it was run: as §1
# Rattus norvegicus [41] = test: Reduction of photochemically induced cerebral focal ischemia in rat was evaluated by using compound at 3 mg/kg intravenous dose; format: functional; how it was run: as §2
smiles,measurement,setting,value
CNC(Cc1cc(Br)ccc1N)c1sccc1C (stereo not given),pIC50,Glutamate NMDA receptor,7.35
same,ED50,Mus musculus,> 5 mg/kg
Cc1ccsc1C(Cc1ccccc1N(C)C)N(C)C (stereo not given),pIC50,Glutamate NMDA receptor,6.48
same,ED50,Mus musculus,> 60 mg/kg
CNC(Cc1cc(Cl)ccc1N)c1sccc1C (stereo not given),pIC50,Glutamate NMDA receptor,7.60
same,ED50,Mus musculus,≥ 30 mg/kg
Cc1ccsc1C(Cc1ccccc1N)N(C)C (stereo not given),pIC50,Glutamate NMDA receptor,6.43
same,ED50,Mus musculus,> 60 mg/kg
CNc1ccccc1CC(c1sccc1C)N(C)C (stereo not given),ED50,Mus musculus,> 60 mg/kg
O=C(O)C1CN(CCCP(=O)(O)O)CCN1 (stereo not given),pIC50,Glutamate NMDA receptor,< 4.00
CNC(Cc1ccccc1N)c1ccc(C)s1 (stereo not given),pIC50,Glutamate NMDA receptor,5.28
same,ED50,Mus musculus,> 60 mg/kg
CNC(Cc1ccc(C(F)(F)F)cc1N)c1sccc1C (stereo not given),pIC50,Glutamate NMDA receptor,< 5.00
Cc1ccsc1C(N)Cc1ccccc1N.Cl (stereo not given),pIC50,Glutamate NMDA receptor,5.40
same,ED50,Mus musculus,19 mg/kg
CNc1ccccc1CC(NC)c1sccc1C.Cl (stereo not given),pIC50,Glutamate NMDA receptor,5.42
same,ED50,Mus musculus,> 60 mg/kg
CNC(Cc1ccc(Cl)cc1N)c1sccc1C.Cl (stereo not given),pIC50,Glutamate NMDA receptor,4.74
same,ED50,Mus musculus,≥ 60 mg/kg
CCCNC(Cc1ccccc1N)c1sccc1C.Cl (stereo not given),pIC50,Glutamate NMDA receptor,6.89
same,ED50,Mus musculus,14.1 mg/kg
CCNC(Cc1ccccc1N)c1sccc1C.Cl (stereo not given),Reduction,Rattus norvegicus [1],95%
same,Volume,Rattus norvegicus [2],0.0098 µM
same,Reduction,Rattus norvegicus [3],67%
same,pIC50,Glutamate NMDA receptor,7.37
same,Volume,Rattus norvegicus [4],0.059 µM
same,ED50,Mus musculus,6.4 mg/kg
CNC(Cc1ccccc1N)c1cccs1.Cl (stereo not given),ED50,Mus musculus,> 60 mg/kg
"CNC(Cc1ccccc1N)c1sccc1C.Cl (single isomer, unassigned; (-))",Treated,Rattus norvegicus [5],93
same,Treated,Rattus norvegicus [6],73
same,Treated,Gerbillinae [7],3.3
same,Change,Rattus norvegicus [8],13%
same,Treated,Rattus norvegicus [9],66
same,Reduction,Gerbillinae [10],32%
same,Change,Rattus norvegicus [11],6%
same,Change,Rattus norvegicus [12],7%
same,Treated,Gerbillinae [13],2.8
same,pIC50,Glutamate NMDA receptor,4.24
same,Treated,Rattus norvegicus [14],79
same,Treated,Gerbillinae [15],0.9
CNC(Cc1ccccc1N)c1sccc1C.Cl (stereo in doubt; 3a),Reduction,Rattus norvegicus [1],68%
same,Treated,Rattus norvegicus [16],72
same,Reduction,Gerbillinae [17],18%
same,Treated,Gerbillinae [18],2.13
same,Change,Rattus norvegicus [19],6%
same,Volume,Rattus norvegicus [2],0.057 µM
same,Treated,Rattus norvegicus [9],57
same,Reduction,Gerbillinae [10],75%
same,Reduction,Gerbillinae [20],26%
same,Treated,Rattus norvegicus [21],86
same,Change,Rattus norvegicus [22],0%
same,Change,Rattus norvegicus [23],-16%
same,Treated,Gerbillinae [24],0.3
same,Change,Rattus norvegicus [12],-27%
same,pIC50,Glutamate NMDA receptor,6.46
same,Treated,Gerbillinae [25],2.8
same,ED50,Mus musculus,27.8 mg/kg
same,Reduction,Gerbillinae [26],2%
same,Treated,Gerbillinae [27],2.13
same,Treated,Rattus norvegicus [28],63
CNC(Cc1ccccc1N)c1sccc1C.Cl (stereo in doubt; (+)3a),Treated,Rattus norvegicus [9],67
same,Reduction,Gerbillinae [10],51%
same,Change,Rattus norvegicus [22],13%
same,Treated,Gerbillinae [29],1.5
same,Treated,Rattus norvegicus [30],59
same,Change,Rattus norvegicus [12],14%
same,pIC50,Glutamate NMDA receptor,6.74
C[C@]12N[C@H](Cc3ccccc31)c1ccccc12 [DIZOCILPINE],Control,Rattus norvegicus [31],68
same,Volume,Rattus norvegicus [32],0.01 µM
same,Reduction,Rattus norvegicus [33],<94%
same,Reduction,Rattus norvegicus [34],<44%
same,Reduction,Gerbillinae [35],<22%
same,Reduction,Rattus norvegicus [36],<98%
same,Change,Rattus norvegicus [23],-24%
same,Treated,Gerbillinae [37],0.8
same,Control,Gerbillinae [38],1.05
same,Volume,Rattus norvegicus [39],0.0025 µM
same,Volume,Rattus norvegicus [40],0.1 µM
same,Treated,Rattus norvegicus [41],52
same,ED50,Mus musculus,0.38 mg/kg
